MrgX1 agonist = agonists of human MrgX1 receptor, primary screen, HEK293 cells, Fluo-4 calcium flux | Mas-related G-protein coupled receptor member X1 (Homo sapiens), Q96LB2 | Fluo-4 calcium fluorescence, agonist mode; stronger effect = higher value | B-score at 10 µM | 0.44% of 310,000 active | AID 588627, 2011;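 active = calcium response B-score plate-corrected fluorescence ratio at least 3 library SD, with starting fluorescence B-score inside 5 SD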
Target sequence (Q96LB2 whole entry, looked up): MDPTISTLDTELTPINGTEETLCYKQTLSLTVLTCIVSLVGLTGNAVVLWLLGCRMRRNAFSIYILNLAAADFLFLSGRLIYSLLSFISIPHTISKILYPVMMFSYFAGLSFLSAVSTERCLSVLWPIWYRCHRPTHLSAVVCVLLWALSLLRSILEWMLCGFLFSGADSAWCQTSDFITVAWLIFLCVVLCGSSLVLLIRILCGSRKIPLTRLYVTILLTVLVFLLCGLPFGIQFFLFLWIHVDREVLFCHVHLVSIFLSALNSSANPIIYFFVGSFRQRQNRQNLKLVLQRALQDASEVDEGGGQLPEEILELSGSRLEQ
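System: HEK293 cells stably expressing human MrgX1 receptor; Dosing: test compound in the initial addition of three; Schedule: overnight plating, then 30 min 37 °C plus 30 min room-temperature dye loading; Detection: kinetic calcium dye fluorescence, Fluo-4 NW; Controls: per-plate positive and negative controls for Z′ factor.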
RGS4 inh = RGS4 inhibitors, primary screen, cell-based, HEK293 M3R inducible RGS4, calcium flux; Regulator of G-protein signaling 4 (Homo sapiens), P49798; Fluo-4 calcium flux; stronger effect = higher value; triggered by carbachol at its EC20; B-score at 10 µM; 0.45% of 310,000 active;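 active = B-score, a plate-corrected calcium signal, over three deviations above library mean, with baseline fluorescence within five deviations of library mean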;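 note: RGS4 expression induced by doxycycline in cells with stable M3 receptor; B-score is computed from the integrated fluorescence ratio over baseline after carbachol; higher B-score means a larger calcium signal and so more RGS4 inhibition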
Target sequence (P49798 whole entry, looked up): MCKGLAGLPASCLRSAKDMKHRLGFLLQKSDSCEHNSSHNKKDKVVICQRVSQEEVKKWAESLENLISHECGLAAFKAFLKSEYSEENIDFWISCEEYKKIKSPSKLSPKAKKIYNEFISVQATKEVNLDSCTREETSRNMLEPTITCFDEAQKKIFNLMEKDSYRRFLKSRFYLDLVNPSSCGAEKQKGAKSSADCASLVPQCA
MrgX1 antagonist = antagonists of human MrgX1 receptor, primary screen, HEK293 cells, Fluo-4 calcium flux; B-score at 10 µM; BAM8-22 antagonism; stronger effect = lower value; Mas-related G-protein coupled receptor member X1 (Homo sapiens), Q96LB2; 1.3% of 310,000 active;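 active = calcium-response B-score plate-corrected more than 3 library SD below zero, starting fluorescence within 5 deviations, no agonist response on first addition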;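 note: peak minus trough fluorescence over baseline after final BAM8-22 challenge near maximal dose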
RGS4 act = RGS4 potentiators or activators, primary screen, cell-based, HEK293 M3R inducible RGS4, calcium flux; carbachol calcium flux Fluo4; stronger effect = lower value; B-score at 10 µM; 0.92% of 310,000 active;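 active = B-score of the integrated calcium signal more than 4 SD below the library mean, with starting fluorescence not abnormally high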;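 note: negative B-score means reduced calcium response which marks RGS4 activation or potentiation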
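Material: Inducible-RGS4 HEK293 cells carrying M3 receptor; also added: carbachol at ECmax as muscarinic agonist stimulus; incubation: compound preincubation 20 min at room temperature before agonist; signal: Fluo4-AM (2 µM) calcium-flux fluorescence, kinetic read; measure: integrated calcium ratio converted to B score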
Hep lipid drop = inhibitors of hepatocyte lipid droplet formation, primary screen, imaging, high-throughput imaging, BODIPY stain. AML12 mouse hepatocytes, oleate lipid droplets. AID 1656, 2009. inhibition, % at 6.5 µM. 0.4% of 240,000 active;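 active = lipid droplet intensity inhibited by at least 50%, with more than 500 cells counted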
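Technique: fluorescence imaging, 20x objective, two fields per well / Assay system: AML12 hepatocytes (mouse) / Measure: % inhibition of lipid droplet signal / Doses: 6.5 µM single-point dosing / Incubation: overnight exposure / Reagent: 100 µM oleic acid challenge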
MrgX1 allo act = positive allosteric modulators of MrgX1, primary screen, HEK293 cells, Fluo-4 calcium flux | 0.63% of 310,000 active | AID 588675, 2011 | FDSS; stronger effect = higher value | B-score at 10 µM;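 active = plate-corrected calcium response at least 3 library SD above typical, normal starting fluorescence, not activating the receptor alone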;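 note: compound read alongside a low EC10 to EC30 dose of BAM8-22 agonist; peak minus trough fluorescence over baseline measured at the second addition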
MrgX1 ant reconf = MrgX1 receptor antagonists, duplicate retest, confirmation, HEK293 cells, Fluo-4 calcium flux; AID 602420, 2012; shares compounds with MrgX1 antagonist; 19% of 2,300 active; remaining BAM8-22 calcium response % of control (stronger effect = lower value), % at 10 µM; BAM8-22 calcium flux; stronger effect = lower value;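 active = remaining agonist calcium response no higher than 100% minus 3 SD of agonist-only control wells, with starting fluorescence near control levels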;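 note: agonist BAM8-22 given at a near maximal EC90 to ECmax level; peak minus minimum fluorescence divided by baseline after agonist addition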
HEK293 Ca flux = nonspecific calcium signal in parental HEK293, confirmation, counter-screen for MrgX1 antagonist project, parental HEK293 cells, Fluo-4 calcium flux; shares compounds with MrgX1 antagonist; Fluo-4 calcium fluorescence, FDSS; fluorescence ratio F(max-min)/F0 at 10 µM; 2% of 4,000 active; AID 624111, 2012;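 active = duplicate-averaged calcium fluorescence ratio at least three times the standard deviation of buffer wells, a nonspecific response in parental cells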
HEK293 Ca counter = calcium response in parental HEK293 cells, primary screen, counter-screen for MrgX1 allosteric activator project, cell-based, Fluo-4 calcium flux, duplicate | shares compounds with MrgX1 antagonist | Fluo-4 fluorescence ratio; stronger effect = higher value | fluorescence ratio F(max-min)/F0 at 10 µM | 0.4% of 4,000 active;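 active = calcium fluorescence ratio, averaged over duplicates, at least 3 SD of the buffer-well ratio, meaning a nonspecific response in receptor-free cells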;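 note: untransfected parental HEK293 lacking MrgX1 used as counterscreen for MrgX1 allosteric activators; fluorescence change taken during the second addition on a kinetic imager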
HEK293 Ca cntr2 = calcium response in parental HEK293 cells, primary screen, counter-screen for MrgX1 agonist project, cell-based, Fluo-4 calcium flux, duplicate, agonist mode; shares compounds with MrgX1 antagonist; Fluo-4 calcium fluorescence (FDSS); stronger effect = higher value; fluorescence ratio F(max-min)/F0 at 10 µM; 8.7% of 4,000 active;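 active = calcium fluorescence ratio at least three times the spread of buffer wells, meaning a non-specific response in parental cells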
* = called active by the depositor; i = inactive; / = no result shown. Shown are actives, neighbours in structure and some others; about 3.8% of the full set was active somewhere.

SMILES	MrgX1 agonist	RGS4 inh	MrgX1 antagonist	RGS4 act	Hep lipid drop	MrgX1 allo act	MrgX1 ant reconf	HEK293 Ca flux	HEK293 Ca counter	HEK293 Ca cntr2
CC(=O)Nc1ccc(S(=O)(=O)NCC2CCC(C(=O)NC(C)c3ccccc3)CC2)cc1 (stereo not drawn)	i	i	-6*	i	14	i	i	i	i	i
CC(=O)c1ccccc1OC(=O)CCN1C(=O)C2C3C=CC(C4CC34)C2C1=O (stereo not drawn)	i	i	-4.5*	i	-1	i	i	i	i	i
Cc1c(C)c2ccc(OCC(=O)Nc3ccccn3)cc2oc1=O	i	i	i	i	-6	i	/	/	/	/
Cc1ccc(C(=O)NC(C)C2CC3CCC2C3)c(C)c1 (stereo not drawn)	i	i	i	i	-6	i	/	/	/	/
CC1(C)CC(=O)C(=Cc2cn(CCC#N)nc2-c2ccc(Cl)cc2)C(=O)C1	i	i	i	i	14	i	/	/	/	/
N#CC(C(=O)NC1CC1)c1nc2ccccc2nc1N1CCCC1 (stereo not drawn)	i	i	i	i	/	i	/	/	/	/
COCc1nc(-c2ccc(-c3ccc(OC)cc3)nc2OC)no1	i	i	-11*	i	-5	i	i	i	i	i
Cc1c(/C(O)=C2/C(=O)C(=O)N(CCN3CCOCC3)C2c2ccccn2)cnn1-c1ccccc1 (stereo not drawn)	i	i	i	i	8	i	/	/	/	/
CCOC(=O)c1c(NC(=O)c2nn(CC)cc2Br)sc(C)c1C	i	i	i	i	6	i	/	/	/	/
Cc1nn2c(NCc3ccccn3)c3c(nc2c1-c1ccccc1)CCC3	i	i	i	i	0	i	/	/	/	/
CC(C)NC(=O)c1sc2nc(-c3cccs3)cc(-c3cccs3)c2c1N	i	i	-9*	i	-5	i	i	i	i	i
O=c1[nH]nc2n1CCCCC2	i	i	-10*	i	/	i	i	i	i	i
CCOC(=O)C(NC(=O)c1ccccc1)=C(C)C	i	i	-8.9*	i	1	i	i	i	i	i
CN(C)CCOc1ccc2ccccc2c1	i	i	i	i	2	i	/	/	/	/
c1ccc(COC(CN2CCCCCC2)CN2CCCCCC2)cc1	i	i	i	i	28	i	/	/	/	/
C[C@H]1O[C@H](O[C@H]2[C@H](O[C@@H]3CC[C@@]4(C)C(CC[C@]5(C)C4CC=C4[C@@H]6CC(C)(C)CC[C@]6(C(=O)O[C@@H]6O[C@H](CO)[C@@H](O)[C@H](O)[C@H]6O)CC[C@]45C)C3(C)C)O[C@H](C(=O)O)[C@@H](O)[C@@H]2O)[C@@H](O)[C@@H](O)[C@@H]1O (stereo partly drawn)	i	/	i	/	/	i	/	/	/	/
Cn1nc(C(C)(C)C)c([N+](=O)[O-])c1C(=O)NC1CCCCC1	i	i	i	i	15	i	/	/	/	/
CCOc1ccc(OCCN2C(=O)NC3(CCCc4ccccc43)C2=O)cc1 (stereo not drawn)	i	i	-5.5*	i	/	i	i	i	i	i
N#CC1=C(N)OC2=C(C(=O)CCC2)C12CCC1(CC2)OCCO1	i	i	i	i	/	i	/	/	/	/
COc1ccc(N(CC(=O)O)S(=O)(=O)c2cccnc2)cc1	i	i	-6.8*	i	1	i	i	i	i	i
CCN(CC)S(=O)(=O)c1ccc(NC(=O)Nc2cccc(C(F)(F)F)c2)cc1	i	i	-5.8*	i	-14	i	64%*	i	i	i
S=C(NCc1ccc(Cl)cc1Cl)NC1CCCCC1	i	i	-4.6*	i	-23	i	60%*	i	i	i
CC(=O)c1ccc(NC(=O)c2cnn3c(C(F)F)cc(C4CC4)nc23)cc1	i	i	-5*	i	/	i	i	i	i	i
Cc1ccc(NS(=O)(=O)c2c(C)[nH]c(C)c2C(=O)N2CCCCC2)c(Br)c1	i	i	i	i	-13	i	/	/	/	/
COc1ccccc1N1CCN(C(=O)C(F)F)CC1	i	i	-6.8*	i	/	i	i	i	i	i
SMILES	MrgX1 agonist	RGS4 inh	MrgX1 antagonist	RGS4 act	Hep lipid drop	MrgX1 allo act	MrgX1 ant reconf	HEK293 Ca flux	HEK293 Ca counter	HEK293 Ca cntr2
COC1CCN(C(=O)CC2C(=O)NCCN2CC(C)(C)C)CC1 (stereo not drawn)	i	i	i	i	7	i	/	/	/	/
CN(C)C(=O)C1Cc2ccccc2CN1S(=O)(=O)c1ccc(F)cc1 (stereo not drawn)	i	i	i	i	2	i	/	/	/	/
N=C1SC(c2ccccc2)C(=O)N1c1ncc(Cc2ccccc2Cl)s1 (stereo not drawn)	i	i	i	i	2	i	/	/	/	/
Cc1cccc(S(=O)(=O)Nc2ccc(C)c3c2OC(C)(C)C3)c1	i	i	i	i	5	i	/	/	/	/
CCOc1ccc(NC(=S)NC(=O)C2CCCC2)cc1	i	i	-5.4*	i	31	i	i	i	i	i
O=C(Nc1cccc(C(=O)N2CCCCCC2)c1)c1ccco1	i	i	-4.7*	i	1	i	i	i	i	i
CCOC(=O)CN1C(=O)CN(c2ccc(C)cc2)C1=O	i	i	-5*	i	2	i	i	i	i	i
